Active and inactive are the calls of the source.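 Rule for the calls: active = growth inhibition above 25% in both replicates, a cutoff set 3 SD above the mean; inconclusive = above 25% in only one replicate; inactive = the rest.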
Assay: OD615 S. cerevisiae growth inhibition, permissive medium, pilot counter-assay, permissive growth control for S. cerevisiae lifespan shortening project (AID 705)
Conditions: OD615, 24 h, at 10 µM, active compounds read high
Method in brief: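 Material: engineered DeaD yeast; compound dosing: one dose 10 µM, DMSO 0.25% final; measure: yeast growth inhibition indicated by reduced 24 h OD615; detection: OD615 turbidity read; incubation: cells pre-grown 4 h, then 24 h compound exposure, 30 °C humidified; medium: permissive synthetic complete medium with raffinose and galactose carbon sources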
For `CCOC(=O)c1sc(N)nc1-c1ccccc1`, the growth inhibition was -5.04% (inactive). With `O=C(Nn1nnnc1Nc1ccccc1)C12CC3CC(CC(C3)C1)C2` the growth inhibition was -3.62% (inactive). In the case of `CCCn1c(CN2CCCCC2CC)nc2c1c(=O)n(C)c(=O)n2C` (stereo not given), the growth inhibition is reported as -3.98% (inactive). In the case of `CC(=O)c1cccc(NC(=O)C2CCCN2S(=O)(=O)c2cccc3cccnc23)c1` (stereo not given), the growth inhibition is reported as -1.04% (inactive). With `CCCC(=O)Nc1ccc(N2CCCCC2)cc1` the growth inhibition was -9.5% (inactive). In the case of `Cc1nc(-c2ccc3c(c2)OCO3)cs1`, the growth inhibition is reported as -3.71% (inactive). In the case of `Cc1cccc(OCCSc2cc(C)nc(N)n2)c1`, the growth inhibition is reported as -6.16% (inactive). For `O=C(O)CC(Cn1cnnn1)c1ccccc1` (stereo not given), the growth inhibition was 3.8% (inactive). With `COc1ccc(C2C(C(=O)NCCN(C)C)c3ccccc3C(=O)N2C)cc1OC` (stereo not given) the growth inhibition was -7.69% (inactive). With `Cc1cc(C)n2nc(SCC(=O)Nc3ccc(F)cc3)nc2n1` the growth inhibition was -11.7% (inactive). With `COc1ccc2c(c1)CC(C1(O)C(=O)N(C)c3ccccc31)C2=O` (stereo not given) the growth inhibition was 2.02% (inactive). With `CCOc1cccc(C(=O)Nc2nnc(-c3ccco3)s2)c1` the growth inhibition was -7.86% (inactive). For `Cc1ccc(Cn2nnc3c(=O)n(CC(=O)c4ccccc4)cnc32)cc1`, the growth inhibition was -5.55% (inactive). In the case of `Cc1ccc(C(c2sc3ncnn3c2O)N2CCCCC2)cc1` (stereo not given), the growth inhibition is reported as -12.7% (inactive). For `Cn1cnnc1SCC(=O)c1ccc2c(c1)CCCC2`, the growth inhibition was -1.79% (inactive). In the case of `CCOC(=O)C1C(=O)NC(SC)=C(C#N)C1c1ccccc1F` (stereo not given), the growth inhibition is reported as -2.39% (inactive). With `CCOC(=O)c1ccc(Nc2ccc(-c3ccc(OC)c(OC)c3)nn2)cc1` the growth inhibition was -6.25% (inactive). For `CCOC(=O)c1ccc2c(c1)NC(=O)C(N1CCN(c3ccc(OC)cc3)CC1)S2` (stereo not given), the growth inhibition was 0.455% (inactive). In the case of `Nc1ccc2nc(-c3ccc(Cl)cc3)[nH]c2c1`, the growth inhibition is reported as -13% (inactive). With `CCOC(=O)c1c(N=CN(C)C)c(C#N)n2c1CCC2` the growth inhibition was -15.1% (inactive). For `Cc1ccc(C(=O)Nc2ccc(S(=O)(=O)N3CCN(C)CC3)cc2)o1`, the growth inhibition was -8.11% (inactive). For `CC(=O)c1cccc(NC(=O)c2cc3ccccn3n2)c1`, the growth inhibition was -5.62% (inactive). With `Cc1cc(Nc2ccc(F)cc2C)n2nc(C)nc2n1` the growth inhibition was -2.58% (inactive). In the case of `CCSC1=C(C#N)C(c2ccccc2C)CC(=O)N1` (stereo not given), the growth inhibition is reported as -9.12% (inactive). In the case of `CCOc1ccc(NC(=O)Nc2ccc3c(c2)N(C)C(=O)CS3)cc1`, the growth inhibition is reported as -12% (inactive). For `CCN(CC)C(=O)C1CCCN(C/C=C/c2ccccc2)C1` (stereo not given), the growth inhibition was -5% (inactive). With `N#CCCCSc1nnc(-c2ccc(Cl)cc2)n1-c1ccccc1` the growth inhibition was -4.58% (inactive). With `CCCC(=O)NCCc1cc2ccc(C)c(C)c2[nH]c1=O` the growth inhibition was -13% (inactive). With `Cc1ccc(-c2ccc(CCC(=O)O)n2C(C)C)cc1` the growth inhibition was 3.3% (inactive). With `COc1ccc(S(=O)(=O)N2Cc3ccccc3CC2C(=O)O)cc1OC` (stereo not given) the growth inhibition was 6.5% (inactive). For `Cc1ccc(-c2csc(N3CCC(C(N)=O)(N4CCCCC4)CC3)n2)cc1`, the growth inhibition was 6.21% (inactive). For `Clc1ccc(NCn2cncn2)nc1`, the growth inhibition was 12.6% (inactive). In the case of `O=C(CN1CCCCC1)Nc1nnc(-c2ccccc2)s1`, the growth inhibition is reported as -11.4% (inactive). With `CCOC(=O)N1CCN(CC(=O)c2ccc3c(c2)CCN3C(C)=O)CC1` the growth inhibition was 0.355% (inactive). With `CN(C)S(=O)(=O)c1ccc(C(=O)Nc2ccc(Cl)cc2)cc1` the growth inhibition was -3.1% (inactive). In the case of `CCOc1ccc(N(CC(=O)Nc2ccc3c(c2)OCCO3)S(=O)(=O)c2c(C)noc2C)cc1`, the growth inhibition is reported as -6.29% (inactive). With `CCOC(=O)c1c(C2CCN(C(=O)OCC)CC2)nc2ccccn12` the growth inhibition was -9.71% (inactive). In the case of `Nc1nc2c(c3c1c(=O)oc1ccccc13)CCCCC2`, the growth inhibition is reported as -4.79% (inactive). With `O=C1CN(C(=O)c2ccc(Br)o2)C(c2ccccc2)c2cc(F)ccc2N1` (stereo not given) the growth inhibition was -12.5% (inactive). With `Cc1cc(=O)c2c(C)nn(-c3ccccc3)c2[nH]1` the growth inhibition was -2.51% (inactive).

Reference: PubChem BioAssay
